ChEMBL document CHEMBL3352487, “Synthesis, antibacterial activity, and biological evaluation of formyl hydroxyamino derivatives as novel potent peptide deformylase inhibitors against drug-resistant bacteria” (Eur J Med Chem, 2014)
In brackets after ≈: the same amount, converted by molar mass.

Assays:
Staphylococcus aureus [1] = test: Antimicrobial activity against methicillin-resistant Staphylococcus aureus after 24 hrs by broth microdilution method; format: functional
Method in brief: (§1)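 Broth microdilution following NCCLS M7-A4, using ATCC strains and clinical isolates from a provincial hospital.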

Haemophilus influenzae [2] = test: Antimicrobial activity against Haemophilus influenzae H128 after 24 hrs by broth microdilution method; format: functional; conditions: H128, 24 h
Method in brief: (§2)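 Broth microdilution following NCCLS M7-A4; ATCC strains and clinical isolates from a provincial hospital.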

Staphylococcus aureus [3] = test: Antimicrobial activity against Staphylococcus aureus WCUH29 after 24 hrs by broth microdilution method; format: functional; conditions: WCUH29, 24 h; method in brief: as §2
Streptococcus pneumoniae [4] = test: Antimicrobial activity against Streptococcus pneumoniae ERY2 after 24 hrs by broth microdilution method; format: functional; conditions: ERY2, 24 h; method in brief: as §2
Staphylococcus aureus [5] = test: Antimicrobial activity against Staphylococcus aureus after 24 hrs by broth microdilution method; format: functional; method in brief: as §2
Haemophilus influenzae [6] = test: Antimicrobial activity against Haemophilus influenzae Q1 after 24 hrs by broth microdilution method; format: functional; conditions: Q1, 24 h; method in brief: as §2
Haemophilus influenzae [7] = test: Antimicrobial activity against AcrA-deficient Haemophilus influenzae H128 after 24 hrs by broth microdilution method; format: functional; conditions: H128, 24 h; method in brief: as §2
Streptococcus pyogenes [8] = test: Antimicrobial activity against Streptococcus pyogenes 1307006P after 24 hrs by broth microdilution method; format: functional; method in brief: as §2
[9] = Volume of distribution at steady state in Sprague-Dawley rat at 5 mg/kg, iv; format: ADME, organism-based; design: dose 5 mg/kg, route intravenous; conditions: in vivo, read-out: Vdss
[10] = Half life in Sprague-Dawley rat at 5 mg/kg, iv; format: ADME, organism-based; design: dose 5 mg/kg, route intravenous; conditions: in vivo
Staphylococcus aureus [11] = test: Antimicrobial activity against methicillin-susceptible Staphylococcus aureus after 24 hrs by broth microdilution method; format: functional; method in brief: as §2
Streptococcus pneumoniae [12] = test: Antimicrobial activity against Streptococcus pneumoniae 1629 after 24 hrs by broth microdilution method; format: functional; conditions: Streptococcus pneumoniae, 1629, 24 h; method in brief: as §2
Streptococcus pyogenes [13] = test: Antimicrobial activity against Streptococcus pyogenes 1308007P after 24 hrs by broth microdilution method; format: functional; method in brief: as §2
Staphylococcus aureus [14] = test: Antimicrobial activity against Staphylococcus aureus OXFORD after 24 hrs by broth microdilution method; format: functional; method in brief: as §1
hERG (KCNH2) [15] = target: T1, hERG (KCNH2) (Homo sapiens, UniProt Q12809); test: Inhibition of human ERG at 1 uM
Escherichia coli [16] = test: Antimicrobial activity against Escherichia coli isolate 3 after 24 hrs by broth microdilution method; format: functional; conditions: isolate 3, 24 h; method in brief: as §2
[17] = AUC (0 to t) in Sprague-Dawley rat at 25 mg/kg, po; format: ADME, organism-based; design: dose 25 mg/kg, route oral; conditions: plasma
[18] = Clearance in Sprague-Dawley rat at 5 mg/kg, iv; format: ADME, organism-based; design: dose 5 mg/kg, route intravenous; conditions: in vivo
[19] = Mean residence time (0 to t) in Sprague-Dawley rat at 5 mg/kg, iv; format: ADME, organism-based; design: dose 5 mg/kg, route intravenous; conditions: in vivo
[20] = AUC (0 to t) in Sprague-Dawley rat at 5 mg/kg, iv; format: ADME, organism-based; design: dose 5 mg/kg, route intravenous; conditions: plasma
[21] = tested on: Staphylococcus epidermidis; test: Antimicrobial activity against Staphylococcus epidermidis after 24 hrs by broth microdilution method; format: functional; method in brief: as §2
[22] = Cmax in Sprague-Dawley rat at 25 mg/kg, po; format: ADME, organism-based; design: dose 25 mg/kg, route oral; conditions: in vivo
[23] = Half life in Sprague-Dawley rat at 25 mg/kg, po; format: ADME, organism-based; design: dose 25 mg/kg, route oral; conditions: in vivo
Streptococcus pneumoniae [24] = test: Antimicrobial activity against Streptococcus pneumoniae N1387 after 24 hrs by broth microdilution method; format: functional; conditions: N1387, 24 h; method in brief: as §2
Enterococcus faecalis = test: Antimicrobial activity against Enterococcus faecalis Isolate 1 after 24 hrs by broth microdilution method; format: functional; conditions: Isolate 1, 24 h; method in brief: as §2
[25] = Mean residence time (0 to t) in Sprague-Dawley rat at 25 mg/kg, po; format: ADME, organism-based; design: dose 25 mg/kg, route oral; conditions: in vivo
[26] = Tmax in Sprague-Dawley rat at 25 mg/kg, po; format: ADME, organism-based; design: dose 25 mg/kg, route oral; conditions: in vivo
Escherichia coli [27] = test: Antimicrobial activity against Escherichia coli isolate 1 after 24 hrs by broth microdilution method; format: functional; conditions: isolate 1, 24 h; method in brief: as §2
hERG (KCNH2) [28] = target: T1, hERG (KCNH2); test: Inhibition of human ERG at 10 uM
[29] = AUC (0 to infinity) in Sprague-Dawley rat at 5 mg/kg, iv; format: ADME, organism-based; design: time infinity, dose 5 mg/kg, route intravenous; conditions: plasma
Enterococcus faecium = test: Antimicrobial activity against Enterococcus faecium X7501 after 24 hrs by broth microdilution method; format: functional; conditions: X7501, 24 h; method in brief: as §2
Escherichia coli [30] = test: Antimicrobial activity against Escherichia coli isolate 2 after 24 hrs by broth microdilution method; format: functional; conditions: isolate 2, 24 h; method in brief: as §2
[31] = Oral bioavailability in Sprague-Dawley rat at 25 mg/kg; format: ADME, organism-based; conditions: in vivo
Moraxella catarrhalis = test: Antimicrobial activity against Moraxella catarrhalis 1502 after 24 hrs by broth microdilution method; format: functional; conditions: Moraxella catarrhalis, 1502, 24 h; method in brief: as §2
[32] = AUC (0 to infinity) in Sprague-Dawley rat at 25 mg/kg, po; format: ADME, organism-based; design: dose 25 mg/kg, route oral, time infinity; conditions: plasma

T1 sequence (Q12809 whole entry): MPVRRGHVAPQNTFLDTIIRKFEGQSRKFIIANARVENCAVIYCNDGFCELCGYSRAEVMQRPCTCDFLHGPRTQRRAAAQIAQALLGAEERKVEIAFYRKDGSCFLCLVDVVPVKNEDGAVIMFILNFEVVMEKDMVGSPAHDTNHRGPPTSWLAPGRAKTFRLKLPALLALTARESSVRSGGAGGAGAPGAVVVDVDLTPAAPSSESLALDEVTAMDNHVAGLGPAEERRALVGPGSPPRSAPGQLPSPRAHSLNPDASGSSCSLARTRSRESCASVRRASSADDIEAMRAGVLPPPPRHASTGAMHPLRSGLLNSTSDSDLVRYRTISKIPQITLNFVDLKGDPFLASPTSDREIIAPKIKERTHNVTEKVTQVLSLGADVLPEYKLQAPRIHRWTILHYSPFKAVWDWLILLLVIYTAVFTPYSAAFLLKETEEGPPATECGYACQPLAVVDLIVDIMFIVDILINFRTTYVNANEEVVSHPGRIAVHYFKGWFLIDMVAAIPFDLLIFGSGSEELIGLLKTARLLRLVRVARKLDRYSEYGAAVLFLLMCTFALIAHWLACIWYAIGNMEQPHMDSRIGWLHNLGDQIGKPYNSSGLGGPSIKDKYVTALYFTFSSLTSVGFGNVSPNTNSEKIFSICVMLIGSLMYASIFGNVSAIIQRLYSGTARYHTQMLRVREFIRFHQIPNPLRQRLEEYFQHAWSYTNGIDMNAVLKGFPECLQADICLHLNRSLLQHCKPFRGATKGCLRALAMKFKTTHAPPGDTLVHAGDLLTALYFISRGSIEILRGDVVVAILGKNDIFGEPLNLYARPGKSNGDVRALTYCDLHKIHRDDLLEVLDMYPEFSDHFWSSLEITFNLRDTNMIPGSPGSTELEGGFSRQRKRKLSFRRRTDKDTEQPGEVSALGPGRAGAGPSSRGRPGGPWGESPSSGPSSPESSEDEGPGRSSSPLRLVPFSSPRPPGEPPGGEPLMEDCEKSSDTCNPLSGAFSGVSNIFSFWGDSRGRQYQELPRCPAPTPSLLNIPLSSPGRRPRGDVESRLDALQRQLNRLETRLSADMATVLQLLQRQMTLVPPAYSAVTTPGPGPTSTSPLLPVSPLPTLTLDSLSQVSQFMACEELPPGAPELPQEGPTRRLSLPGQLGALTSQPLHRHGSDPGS

## O=CN(O)C[C@@H](CC1CCCC1)C(=O)N1CC=C[C@H]1C(=O)Nc1ccc(F)c[n+]1[O-]
Staphylococcus aureus [1]
  MIC: 0.25 µg/mL (≈ 0.595 µM)
Haemophilus influenzae [2]
  MIC: 2 µg/mL (≈ 4.76 µM)
Staphylococcus aureus [3]
  MIC: 0.125 µg/mL (≈ 0.297 µM)
Streptococcus pneumoniae [4]
  MIC: 0.25 µg/mL (≈ 0.595 µM)
Staphylococcus aureus [5]
  MIC: 0.25 µg/mL (≈ 0.595 µM)
Haemophilus influenzae [6]
  MIC: 1 µg/mL (≈ 2.38 µM)
Haemophilus influenzae [7]
  MIC: ≤ 0.06 µg/mL
Streptococcus pyogenes [8]
  MIC: 0.25 µg/mL (≈ 0.595 µM)
[9]
  Vd: 1.6 L/kg
[10]
  half-life: 48.4 min
Staphylococcus aureus [11]
  MIC: 0.5 µg/mL (≈ 1.19 µM)
Streptococcus pneumoniae [12]
  MIC: 0.5 µg/mL (≈ 1.19 µM)
Streptococcus pyogenes [13]
  MIC: 0.5 µg/mL (≈ 1.19 µM)
Staphylococcus aureus [14]
  MIC: 0.5 µg/mL (≈ 1.19 µM)
hERG (KCNH2) [15]
  inhibition at 1 µM: 1.15%
Escherichia coli [16]
  MIC: 64 µg/mL (≈ 152 µM)
[17]
  AUC(0-t): 1630 ng·h/mL
[18]
  clearance: 51.7 mL/min/kg
[19]
  MRT last: 30.2 min
[20]
  AUC(0-t): 1610 ng·h/mL
[21]
  MIC: 0.25 µg/mL (≈ 0.595 µM)
[22]
  Cmax: 956 ng/mL
[23]
  half-life: 155 min
Streptococcus pneumoniae [24]
  MIC: 0.125 µg/mL (≈ 0.297 µM)
Enterococcus faecalis
  MIC: 2 µg/mL (≈ 4.76 µM)
[25]
  MRT last: 121 min
[26]
  Tmax: 22.5 min
Escherichia coli [27]
  MIC: 64 µg/mL (≈ 152 µM)
hERG (KCNH2) [28]
  inhibition at 10 µM: 0.89%
[29]
  AUC(0-inf): 1620 ng·h/mL
Enterococcus faecium
  MIC: 1 µg/mL (≈ 2.38 µM)
Escherichia coli [30]
  MIC: 32 µg/mL (≈ 76.1 µM)
[31]
  bioavailability: 22.4%
Moraxella catarrhalis
  MIC: ≤ 0.06 µg/mL
[32]
  AUC(0-inf): 1810 ng·h/mL
